Results from different studies.
Compare with care: the assays were run in different laboratories.
Target: Citron Rho-interacting kinase (CIT, Homo sapiens, UniProt O14578)

| SMILES | read-out | method | concentration | remaining binding [%] |
| --- | --- | --- | --- | --- |
| C[C@H]1CCN(c2nccc(-c3cnn4ncccc34)n2)C1 | binding |  | 1 µM | 69 |
| Cc1cnc(Nc2ccc(C(=O)N3CCC(N4CCCC4)CC3)cc2)nc1-c1cc2ccccc2s1 | binding | competition with immobilised ligand | 1 µM | 65 |
| CCN1CCN(Cc2ccc(C(=O)Nc3ccc(C)c(Oc4ccc5c(c4)CC(=O)N5)c3)cc2C(F)(F)F)CC1 | binding | competition with immobilised ligand | 1 µM | 65 |
| COc1ccnn2ncc(-c3ccnc(N(C)C)n3)c12 | binding |  | 1 µM | 95 |
| O=C(Nc1c[nH]nc1C(=O)NC1CCNCC1)c1cc(F)cc(F)c1 | binding | competition with immobilised ligand | 1 µM | 100 |
| Cc1cnn2ncc(-c3ccnc(N(C)C)n3)c2c1 | binding |  | 1 µM | 82 |
| COc1cnc(Nc2cccc(S(N)(=O)=O)c2)nc1N1CCN(c2ccccc2)C(=O)C1 | binding | competition with immobilised ligand | 1 µM | 100 |
| CCOC(=O)c1cc2cc(-c3cc(C(=O)NCc4ccc(C(=O)O)cc4)nn3C)ccc2[nH]1 | cell-free assay | competition with immobilised ligand | 0.1 µM | 100 |
| N[C@H]1CCN(c2nccc(-c3cnn4ncccc34)n2)C1 | binding |  | 1 µM | 100 |
| C[C@@H](c1cccc(C#N)c1)n1cc(Cl)cc(C(N)=O)c1=N | cell-free assay | competition with immobilised ligand | 1 µM | 100 |
| O=C(c1ccc(Nc2nccc(-c3cc4ccccc4s3)n2)cc1)N1CCC(N2CCCC2)CC1 | binding | competition with immobilised ligand | 1 µM | 57 |
| CC(=O)c1c(NS(C)(=O)=O)c2cc(-c3ccc(Cl)cc3)c(-c3ccc(Cl)cc3Cl)nc2n(C)c1=O | cell-free assay | competition with immobilised ligand | 1 µM | 96 |
| CC1CCCN1c1nccc(-c2cnn3ncccc23)n1 (stereo not shown) | binding |  | 1 µM | 82 |
| CCC(=O)N[C@H]1CC[C@@H](C(=O)N(C)c2ccc(-c3nc4ccccc4o3)cc2)C1 | cell-free assay | competition with immobilised ligand | 1 µM | 99 |
| CN(C)c1nccc(-c2cnn3ncccc23)n1 | binding |  | 1 µM | 86 |
| CNC(=O)c1ccc(Nc2ncc(C(F)(F)F)c(NCc3nccnc3N(C)S(C)(=O)=O)n2)cc1 | cell-free assay | competition with immobilised ligand | 0.1 µM | 68 |
| COc1ncc2cc3ccccc3nc2c1C#N | cell-free assay | competition with immobilised ligand | 5 µM | 40 |
| COc1cccc(CNC(=O)c2nc3scc(COCc4ccc(C(=O)O)cc4)c3c(=O)[nH]2)c1 | cell-free assay | competition with immobilised ligand | 1 µM | 100 |
| O=C(c1ccc(Nc2ncc(Cl)c(-c3ccc(Cl)s3)n2)cc1)N1CCC(N2CCCC2)CC1 | binding | competition with immobilised ligand | 1 µM | 30 |
